Compound activity from PubChem BioAssay.
Vif imaging: blocks HIV Vif function | HEK293T cells, Vif self-association by quenched fluorescence, imaging, 24 h | hit rate 0.35% among 340,000 | AID 602346 | inhibition, % at 7.49 µM; in the data active = inhibition above about 50%, passing the limit was not always enough; inconclusive = no clear call, values can overlap the other calls; inactive = below about 31%
Xi reactivation: reactivates the inactive X chromosome in mouse fibroblasts | XiGFP mouse fibroblasts, % GFP-positive cells imaging, 3 d; cells co-treated with 5-aza-dC sensitizer; scaled so ellipticine positive control = 100% | activation, % at 7.58 µM | hit rate 0.055% among 360,000 | AID 743238;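 active = mean normalized replicate activation at least 10% and every replicate at or above 10%; inconclusive = only one of the two criteria met; inactive = mean below 10% and not all replicates reach 10%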
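Assay system – SV40-immortalized XiGFP fibroblast cells, line 68-5-11 · Buffer or medium – DMEM supplemented with 5-aza-dC as sensitizing agent · Dosing – one concentration, pinned · Benchmarks – positive control ellipticine, 6 µM final · Times – 3 days compound exposure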
esBAF inh: inhibitors of esBAF chromatin remodeling in mouse ES cells | Bmi1-luciferase knock-in reporter, 24 h; 100% = twice the neutral-well signal | AID 602393 | hit rate 2% among 350,000 | reporter increase, % at 12.5 µM; in the data active = activation above about 40%; inconclusive = no clear call, values can overlap the other calls;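 also: a rise in the Bmi1 reporter signal indicates esBAF inhibition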
MITF act: increases MITF-driven TRPM1 promoter luciferase signal | hit rate 0.75% among 300,000 | activation, % at 12.5 µM | SK-MEL-5 TRPM1-promoter luciferase, 24 h; % of positive control, neutral wells = 0;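 active = mean activation of at least 80% with every replicate also reaching 80%; inconclusive = mean reaches 80% but some replicate falls short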
Wnt act: activators of Wnt/beta-catenin signaling; Wnt/beta-catenin reporter cell assay, activator, plate reader; activation, % at 9.35 µM; hit rate 1.2% among 300,000; AID 743398; in the data active = activation above about 30%, passing the limit was not always enough; inconclusive = no clear call, values can overlap the other calls
Large screens that a line does not name were inactive; ! = a repeat was not active. An excerpt weighted towards active compounds, which were near 2.6% of everything screened.

O=C(CSC(=S)N1CCSCC1)c1ccccc1	none (no result: esBAF inh)
O=C(Nc1scc(-c2ccc(F)cc2)c1C(=O)O)c1ccco1	none (no result: Xi reactivation, Wnt act)
C[C@H]1CN([C@@H](C)CO)C(=O)c2cccc(NC(=O)C3CC3)c2O[C@H]1CN(C)S(=O)(=O)c1cn(C)cn1	none (no result: Vif imaging, MITF act, Wnt act)
COC(=O)c1c(-c2ccccc2)csc1NC(=O)c1ccco1	esBAF inh 97.6, MITF act 105.4 (no result: Xi reactivation, Wnt act)
CO[C@H]1CN(C)C(=O)c2ccc(NC(=O)NC(C)C)cc2OC[C@H](C)N(Cc2ccc(-c3ccccn3)cc2)C[C@@H]1C	none (no result: Vif imaging, esBAF inh, MITF act, Wnt act)
CCCCOc1ccc(-c2ncc([N+](=O)[O-])cn2)cc1	esBAF inh 83, Wnt act 40 (no result: MITF act)
COc1ccc2c3c([nH]c2c1)[C@@H](CO)N(C(C)=O)CC31CN(C(=O)Nc2c(C)noc2C)C1	none (no result: Vif imaging, esBAF inh, MITF act, Wnt act)
CS(=O)(=O)Nc1ccc2c(c1)[C@H]1C[C@H](CC(=O)NCc3cccnc3)O[C@H](CO)[C@H]1O2	none (no result: Vif imaging, MITF act, Wnt act)
C[C@@H]1CCn2cc(nn2)COC[C@H](Cc2ccccc2)NC1=O	none (no result: Vif imaging, esBAF inh, MITF act, Wnt act)
Cc1ccc(C)c(NC(=O)CN(C)C(=O)c2cccc(S(=O)(=O)N3CCCC3)c2)c1	Vif imaging 53.0
COc1ccc(-c2cc(C(=O)Nc3cc(OC)cc(C(=O)Nc4cccc(C(F)(F)F)c4)c3)[nH]n2)cc1	esBAF inh 48!
COc1ccc(S(=O)(=O)Nc2ccc3c(c2)CC(=O)N([C@H](C)CO)C[C@H](C)[C@H](CN(C)C(=O)NC2CCCCC2)O3)cc1	none (no result: Vif imaging, MITF act, Wnt act)
Cc1ccc(C=NNc2ccc([N+](=O)[O-])cn2)cc1	MITF act 122.2 (no result: esBAF inh)
Cc1c(C(=O)Nc2cccnc2)oc2ccc(Br)cc12	esBAF inh 60 (no result: MITF act)
O=C(CCN1CCCCC1)N[C@H]1CC[C@H](CCNS(=O)(=O)c2ccccc2)O[C@@H]1CO	none (no result: Vif imaging, MITF act, Wnt act)
C/C(N)=C(/C#N)C(=O)CSc1nnc(-c2ccc3c(c2)OCO3)o1	none (no result: Xi reactivation)
CNC(=O)Nc1ccc(C2SCCS2)cc1	none (no result: esBAF inh, MITF act)
CCCc1ccc(OCc2ccc(C(=O)N3CCSCC3)o2)cc1	esBAF inh 47
Cc1ccc(Cc2cnc(NC(=O)c3cccs3)s2)cc1	esBAF inh 72 (no result: Xi reactivation, Wnt act)
CCCn1cc(NC(=O)c2cc(-c3ccccc3)on2)cn1	esBAF inh 53 (no result: Xi reactivation, Wnt act)
CCOC(=O)c1sc(-c2ccccc2)nc1C	Wnt act inconclusive (no result: esBAF inh)
Cc1ccc(-c2cc(N)n(Cc3ccc(Cl)cc3)n2)cc1	none (no result: Xi reactivation, MITF act, Wnt act)
NNC(=O)CN1C(c2ccccc2)=Nc2ccc(Br)cc2C1c1ccccc1 (centres undefined)	none (no result: esBAF inh)
COc1cccc(Oc2nnnn2-c2ccccc2)c1	esBAF inh 58.1 (no result: Xi reactivation, MITF act, Wnt act)
N/C(=N\OC(=O)c1cccs1)c1cccc(Br)c1	Wnt act 44
C/C=C/c1ccc2c(c1)O[C@@H](CN(C)C(=O)Cc1ccncc1)[C@H](C)CN([C@@H](C)CO)S2(=O)=O	none (no result: Vif imaging, MITF act, Wnt act)
CCOC(=O)c1sc(S(C)(=O)=O)c2c1CCc1conc1-2	Wnt act 54.8 (no result: esBAF inh, MITF act)
O=C(NCc1ccccc1)c1ccc(Cl)c(S(=O)(=O)N2CCCC2)c1	none
COc1cccc(C(=O)Oc2ccc(/C=N/Nc3ccc(C(=O)O)cc3)cc2OC)c1	none
S=C(N/N=C/c1ccc(Cl)cc1)N1CCOCC1	none (no result: Wnt act)
O=C(NC1CCCCC1)c1cc(-c2cccs2)on1	esBAF inh 44.6, MITF act inconclusive, Wnt act 37.4
C[C@@H]1CN([C@@H](C)CO)C(=O)c2cc(NC(=O)c3ccccc3)ccc2O[C@@H](C)CCCCO[C@H]1CN(C)Cc1ccncc1	none (no result: Vif imaging, MITF act, Wnt act)
COc1ccc(NC(=O)c2oc3ccccc3c2C)c(OC)c1	none (no result: Xi reactivation)
COc1ccc(-c2csc(C(NC(C)=O)c3cccc(F)c3)n2)cn1 (centres undefined)	none (no result: MITF act)
Cc1ccc(C)c(CSc2nnc(-c3cccnc3)o2)c1	none (no result: Xi reactivation, Wnt act)
Cc1ccc(-c2ccc(NC(=O)C3C4C=CC(C4)C3C(=O)O)cc2)o1 (centres undefined)	esBAF inh 59 (no result: Xi reactivation, MITF act, Wnt act)
C[C@H]1CN([C@@H](C)CO)C(=O)c2cc(NC(=O)C3CC3)ccc2O[C@@H]1CN(C)C(=O)Nc1ccc(C(F)(F)F)cc1	none (no result: Vif imaging, MITF act, Wnt act)
COc1ccc(-c2nnc(-c3ccc(F)cc3)o2)cc1	Wnt act 35.6
CCC(=O)N1CCN(c2ccc(NC(=O)c3ccc([N+](=O)[O-])o3)cc2Cl)CC1	Vif imaging 66 (no result: esBAF inh)
CC(C)CNS(=O)(=O)c1ccc(C(=O)Nc2ccc3c(c2)OCCO3)cc1	esBAF inh 91.2 (no result: Xi reactivation, Wnt act)
CC(=O)NC(CC(=O)NNC(=O)COc1c(C)cccc1C)c1ccccc1 (centres undefined)	Wnt act 62 (no result: esBAF inh)
Brc1ccccc1OCCCOc1cccc2cccnc12	esBAF inh 77 (no result: MITF act)
CCOC(=O)c1[nH]c2ccc(OC)cc2c1NC(=O)c1ccccc1C(=O)O	none (no result: esBAF inh)
COc1ccc(C(=O)c2ccc(CC#N)s2)cc1	esBAF inh 51.0, MITF act inconclusive (no result: Vif imaging, Xi reactivation, Wnt act)
Fc1ccc(-c2nc3ccc(Br)cn3c2Cc2ccccc2C(F)(F)F)cc1	none (no result: Vif imaging, MITF act)
C[C@@H]1CN([C@@H](C)CO)C(=O)c2cc(NC(=O)C3CCCCC3)ccc2O[C@@H](C)CCCCO[C@H]1CN(C)C(=O)C1CCCCC1	none (no result: Vif imaging, MITF act, Wnt act)
Cc1ccc(Cn2cc(/C=N/Nc3ccc([N+](=O)[O-])cn3)c3ccccc32)cc1	esBAF inh 44.8
CC(C(=O)N1CCOCCOCCOCCOCCOCC1)N1C(=O)c2ccccc2C1=O (centres undefined)	none (no result: esBAF inh)
O=C(N/N=C/c1cn(-c2ccccc2)nc1-c1cc2ccccc2o1)c1cccnc1	Wnt act 73 (no result: esBAF inh)
COc1cccc(OCc2cc(/C=N/Nc3ccc(C(=O)O)cc3)ccc2OC)c1	esBAF inh 59
COc1ccc(Oc2nnnn2-c2ccccc2)cc1	none (no result: Xi reactivation)
O=C(CSc1nc2ccccc2[nH]1)NCc1ccccc1	esBAF inh 43 (no result: MITF act)
CNc1ccc(-c2cccc(CO)c2)cn1	esBAF inh 41.4 (no result: MITF act)
Cc1cccnc1NC(=S)Nc1ncccc1C	MITF act 101 (no result: Vif imaging)
CO[C@@H]1CN(C)C(=O)c2ccc(NS(C)(=O)=O)cc2OC[C@H](C)NC[C@@H]1C	none (no result: Vif imaging, MITF act, Wnt act)
C[C@H](NC(=O)C[C@H]1CC[C@@H](NC(=O)Nc2ccc3c(c2)OCO3)[C@H](CO)O1)c1ccccc1	none (no result: Vif imaging, MITF act, Wnt act)
C[C@H]1CN([C@@H](C)CO)C(=O)c2cc(C#CC3CCCCC3)cnc2O[C@H]1CN(C)C(=O)c1ccncc1	none (no result: Vif imaging, MITF act, Wnt act)
Nc1c(-c2ccccc2)cnc2cc(-c3ccccc3)nn12	Wnt act 55.7 (no result: esBAF inh)
O=C(/C=C\c1ccco1)Nc1cc([N+](=O)[O-])ccc1F	Vif imaging 64 (no result: Xi reactivation, esBAF inh, Wnt act)
OCC1OC(n2ccc3c(SCc4ccccc4)ncnc32)C(O)C1O (centres undefined)	esBAF inh 87.7, Wnt act 32.4
CCOCC(=O)Nc1cc(C(=O)Nc2ccccc2)ccc1Cl	esBAF inh 51 (no result: Xi reactivation)
Cc1c(C(=O)Nc2ccc(Cl)cn2)oc2ccccc12	esBAF inh 45 (no result: Xi reactivation)
CCOC(=O)C1CCCN(C(=O)CCc2nnc(-c3ccc(C(C)=O)s3)o2)C1 (centres undefined)	esBAF inh 71, Wnt act 41
CN1c2ccc(C3=CCCCC3)cc2[C@@H]2[C@@H](CCN2C(=O)C2CC2)[C@H]1CO	none (no result: Vif imaging, esBAF inh, MITF act, Wnt act)
Cn1c(C(=O)NCc2ccccc2)cc2oc3ccccc3c21	esBAF inh 59.0 (no result: Xi reactivation)
